Experimental data pooled from the literature.
In brackets after ≈: the same amount, converted by molar mass.

| SMILES | tested on | assay | test system | setting | measurement | result |
| --- | --- | --- | --- | --- | --- | --- |
| Oc1c(Cl)cc(Cl)cc1-c1[nH]c(Cl)c(Cl)c1Cl | Bacillus subtilis | microbial growth | ATCC6051 |  | MIC | 0.04 µM |
| COc1ccc(-c2[nH]c3c(OC)c(OC)c(OC)cc3c2C(=O)c2cc(OC)c(OC)c(OC)c2)cc1O |  | tubulin polymerisation, inhibitor, absorbance |  |  | IC50 | > 20 µM |
| Oc1c(Br)cc(Br)cc1-c1[nH]c(Br)c(Br)c1Br | Bacillus subtilis | microbial growth | ATCC6051 |  | MIC | 0.01 µM |
| N.N.[Cl][Pt][Cl] | HaCaT | cell growth or viability, MTT |  | 48 h | IC50 | 14.2 µM |
| COc1ccc(-c2[nH]c3c(C)c(C)ccc3c2C(=O)c2cc(OC)c(OC)c(OC)c2)cc1O |  | tubulin polymerisation, inhibitor, absorbance |  |  | IC50 | > 20 µM |
| OC(Cn1cncn1)(Cn1cncn1)c1ccc(F)cc1F | Nakaseomyces glabratus | microbial growth, broth dilution | ATCC2001 |  | MIC | 2 µg/mL |
| O=C/C=C/c1ccccc1 | Cryptococcus neoformans | microbial killing, broth dilution |  | clinical isolate | MFC | 200 µg/mL (≈ 1510 µM) |
| CC[C@@]1(O)C(=O)OCc2c1cc1n(c2=O)Cc2cc3ccccc3nc2-1 | LS174T | cell growth or viability, MTT |  | 48 h | IC50 | 31.6 µM |
